Pf Dd2 growth: P. falciparum Dd2 growth inhibitors, primary screen, SYBR Green fluorescence, single dose replicates. activity change, % at 10 µM. 94,000 compounds, 2.3% hits. 72 h; hits give low values; in the data active = activity change below about -80%; inconclusive = no clear call, values can overlap the other calls
T cruzi growth-1: T. cruzi intracellular proliferation inhibitors, primary screen, cell-based, beta-gal Tulahuen parasites, NIH3T3 host, luminescence; T. cruzi beta-gal in NIH3T3, GalScreen luminescence, 90 h; inhibition, % at 8.34 µM; 77,000 compounds, 5.9% hits; AID 624255, 2012;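 active = mean inhibition above about 93%, with at least 55% of replicates each passing it, limit read from the data, passing the limit was not always enough; inconclusive = only one of those two conditions holds; inactive = neither condition holds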
KDM4C inh: inhibitors of GASC-1 (KDM4C) histone demethylase, primary screen, biochemical, single concentration HTS; Lysine-specific demethylase 4C (Homo sapiens), Q9H3R0; GST-KDM4C 2-372, H3K9me3 peptide, LANCE TR-FRET; inhibition, % at 12.5 µM; 96,000 compounds, 0.15% hits; AID 720574, 2013;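 active = mean replicate inhibition above about 25%, with at least 55% of replicates also reaching it, limit read from the data, passing the limit was not always enough; inconclusive = only one of those two conditions met; inactive = neither condition met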
Target sequence (Q9H3R0 2-372 limits assumed): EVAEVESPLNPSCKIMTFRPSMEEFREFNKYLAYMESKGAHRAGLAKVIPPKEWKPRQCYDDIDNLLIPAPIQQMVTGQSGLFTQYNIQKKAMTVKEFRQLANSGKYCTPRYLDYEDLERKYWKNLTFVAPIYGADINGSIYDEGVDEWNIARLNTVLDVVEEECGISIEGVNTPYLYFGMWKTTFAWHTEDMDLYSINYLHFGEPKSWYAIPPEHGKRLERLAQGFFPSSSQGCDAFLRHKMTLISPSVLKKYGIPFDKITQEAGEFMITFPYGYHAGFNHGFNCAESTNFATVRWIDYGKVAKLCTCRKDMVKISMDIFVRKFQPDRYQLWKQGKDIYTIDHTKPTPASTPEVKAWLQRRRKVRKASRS
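Material: GST-tagged GASC-1 (JMJD2C) catalytic fragment, aa 2-372. Input: enzyme final amount 10 nM. Medium: HEPES buffer, pH 7.5, plus ascorbate. Reagent: H3K9me3 peptide substrate, Fe(II), 2-oxoglutarate. Doses: single dose. Times: reaction 30 min RT, detection step 1 h RT. Measured by: LANCE TR-FRET. Evaluation: Fall in 671/618 emission ratio as inhibition.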
IDH1 R132H inh: inhibitors of IDH1 R132H reductase, primary screen, biochemical, plate reader, single point; diaphorase/resazurin fluorescence, 60 min; inhibition, % at 10 µM; 70,000 compounds, 0.18% hits; in the data active = inhibition above about 34%; inconclusive = no clear call, values can overlap the other calls; inactive = below about 11%;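 also: 0% = DMSO and 100% = no enzyme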
Target sequence (O75874 whole entry R132H): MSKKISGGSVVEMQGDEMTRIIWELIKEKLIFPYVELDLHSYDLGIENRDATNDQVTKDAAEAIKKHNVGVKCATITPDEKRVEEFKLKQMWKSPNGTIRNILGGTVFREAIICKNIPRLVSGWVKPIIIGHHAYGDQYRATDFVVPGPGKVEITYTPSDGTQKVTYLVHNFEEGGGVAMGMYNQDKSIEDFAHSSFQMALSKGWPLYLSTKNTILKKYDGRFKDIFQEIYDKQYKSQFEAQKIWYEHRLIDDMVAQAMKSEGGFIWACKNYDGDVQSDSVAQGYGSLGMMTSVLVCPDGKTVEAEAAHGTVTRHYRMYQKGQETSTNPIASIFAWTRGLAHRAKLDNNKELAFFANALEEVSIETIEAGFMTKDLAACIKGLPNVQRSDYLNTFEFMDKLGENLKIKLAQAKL
T cruzi growth-2: T. cruzi intracellular proliferation inhibitors, confirmation, cell-based, NIH3T3 host, beta-gal parasite, luminescence, cherry-pick | shares compounds with T cruzi growth-1 | T. cruzi beta-gal in NIH3T3, GalScreen luminescence, 90 h | 5,600 compounds, 72% hits | inhibition, % at 8.35 µM;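 active = mean replicate inhibition above about 95% and at least 55% of replicates individually reaching it, limit read from the data; inconclusive = only one of the two criteria is met; inactive = neither criterion is met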
T cruzi growth-3: inhibitors of intracellular T. cruzi replication, confirmation, NIH3T3 host cells, beta-gal parasites, cherry-pick, set 2. shares compounds with T cruzi growth-1. T. cruzi beta-gal in NIH3T3, GalScreen luminescence, 90 h. inhibition, % at 2.09 µM. 5,600 compounds, 21% hits. AID 651740, 2012;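 active = mean inhibition above about 95%, with at least 55% of replicates also reaching it, limit read from the data; inconclusive = meets just one of the two conditions; inactive = meets neither condition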;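 also: plate controls were neutral control median for no effect and positive control median for full effect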
NIH3T3 tox: cytotoxicity in mouse NIH/3T3 fibroblasts, confirmation, cytotoxicity control for T. cruzi proliferation inhibitor project, cell-based, cherry-pick, single point | shares compounds with T cruzi growth-1 | NIH/3T3 viability, CellTiter-Glo ATP luminescence, 90 h | 5,600 compounds, 14% hits | cytotoxicity (signal decrease), % at 8.35 µM;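 active = mean signal decrease across replicates above about 35% based on untreated-well scatter, with enough replicates individually passing, limit read from the data; inconclusive = no rule stated though some were filed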;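 also: 0% = median of neutral control wells and 100% = median of positive control wells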
3T3 cytotox 2: NIH/3T3 fibroblast cytotoxicity, confirmation, cytotoxicity control, cell-based, cherry-pick, single point, set 2 | shares compounds with T cruzi growth-1 | NIH/3T3 viability, CellTiter-Glo ATP luminescence, 90 h | inhibition, % at 24.9 µM | 5,600 compounds, 56% hits | AID 651744, 2012;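 active = mean loss of cell viability signal at or above a set limit, and enough replicates individually reaching it; inconclusive = meets only the mean limit or only the replicate share; inactive = meets neither condition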;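 also: 0% = median of neutral control wells and 100% = median of positive control wells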
* = called active by the depositor; u = inconclusive; x = not tested or not shown. Only some compounds are listed: those with a hit (about 5.8% of all), similar ones and a draw of the others.

SMILES	Pf Dd2 growth	T cruzi growth-1	KDM4C inh	IDH1 R132H inh	T cruzi growth-2	T cruzi growth-3	NIH3T3 tox	3T3 cytotox 2
CC(C)(C)S(=O)(=O)Cc1nc(-c2cccc(F)c2)cs1	x	x	x	2.0	x	x	x	x
COCCCN=C1NS(=O)(=O)c2ccccc21	x	x	x	0.6	x	x	x	x
O=C(c1cccc(F)c1)N1CCCCN2[C@H](CO)[C@H](c3ccc(-c4cccnc4)cc3)[C@@H]2C1	0.6	u	0.1	x	103.2*	94.5	-3.6	-17.2
C[C@@H]1CCCCO[C@@H](CN(C)CC2CCCCC2)[C@H](C)CN([C@H](C)CO)C(=O)c2cc(NC(=O)Nc3ccc(C(F)(F)F)cc3)ccc2O1	-80.9*	u	-2.3	-0.8	106.2*	116.4*	118.2*	104.6*
CCCC#Cc1ccc2c(c1)O[C@@H](CN(C)C(=O)C1CCC1)[C@H](C)CN([C@@H](C)CO)S2(=O)=O	-55.9	91.7	-2.3	x	x	x	x	x
Cc1ccc(NS(=O)(=O)c2ccc(NS(=O)(=O)c3ccc4c(c3)OCCO4)cc2)c(C)c1	x	x	x	0.1	x	x	x	x
COc1cccc(NC(=O)N(C)C[C@@H]2Oc3ncc(C#Cc4ccccc4)cc3C(=O)N([C@H](C)CO)C[C@H]2C)c1	-44.9	121.4*	x	-3.4	106.5*	111.3*	16.6	27.6*
C[C@@H]1CN([C@H](C)CO)C(=O)c2cc(NS(=O)(=O)c3ccc(Cl)cc3)ccc2O[C@@H](C)CCCCO[C@H]1CN(C)C(=O)Nc1ccc2c(c1)OCO2	-27.9	x	-0.2	1.6	x	x	x	x
C[C@H](CO)N1C[C@H](C)[C@H](CN(C)Cc2cccc(F)c2)Oc2cc(C#Cc3ccccn3)ccc2S1(=O)=O	-78.9	124.4*	-8.3	x	103.3*	103.4*	-16.6	-20.3
C[C@@H]1CN([C@H](C)CO)S(=O)(=O)c2ccc(-c3ccncc3)cc2O[C@H]1CN(C)C(=O)c1ccc2c(c1)OCO2	-61.6	105.3*	1.8	0.1	101.4*	90.7	29.4	43.8*
CC(=O)c1ccc(OC(=O)C(Cc2ccccc2)N2C(=O)C3C4C=CC(C5CC45)C3C2=O)cc1 (configuration not stated)	x	x	x	0.1	x	x	x	x
CC(C)c1ccc2oc(-c3ccc(NC(=O)COc4ccc([N+](=O)[O-])cc4)cc3)nc2c1	x	x	x	0.6	x	x	x	x
C[C@H](CO)N1C[C@H](C)[C@@H](CN(C)Cc2ccccc2)Oc2ccc(NC(=O)Nc3ccc(F)cc3)cc2CC1=O	-88.3*	75.8	-1.5	0.6	x	x	x	x
COc1cccc(-c2ccc3c(c2)[C@H]2[C@H](CCN2S(=O)(=O)c2ccccc2OC)[C@H](CO)N3)c1	-42.3	u	0.7	x	102.2*	91.4	-9.1	-35.6
O=C(CSc1ncnc2sc3c(c12)CCCCC3)NCC1CCCO1 (configuration not stated)	x	x	x	0.1	x	x	x	x
COc1ccc(NC(=O)Nc2ccc3c(c2)C(=O)N([C@H](C)CO)C[C@H](C)[C@H](CN(C)C(=O)Nc2ccc(OC)cc2)OCCCC[C@H](C)O3)cc1	33.3	u	-0.4	x	103.5*	22.0	-3.9	5.3
C[C@@H]1CN([C@H](C)CO)C(=O)c2cc(NC(=O)Nc3ccc(C(F)(F)F)cc3)ccc2O[C@H]1CN(C)C(=O)Nc1cccc2ccccc12	-94.9*	-3.2	3.0	0.3	x	x	x	x
CNC[C@@H]1Oc2cc(C#Cc3ccccn3)ccc2S(=O)(=O)N([C@H](C)CO)C[C@H]1C	-34.4	103.5*	-2.8	0.3	109.6*	73.3	-7.0	-23.7
Cc1cc(OCC(=O)Nc2ccc3oc(-c4ccncc4)nc3c2)cc(C)c1Cl	x	x	x	-0.5	x	x	x	x
CC(C)CC#Cc1ccc2c(c1)O[C@@H](CN(C)Cc1ccccc1)[C@@H](C)CN([C@@H](C)CO)S2(=O)=O	-66.9	125.3*	0.6	-0.3	96.3*	109.5*	11.3	105.7*
CC(C)CC#Cc1ccc2c(c1)O[C@H](CN(C)Cc1ccncc1)[C@H](C)CN([C@@H](C)CO)S2(=O)=O	-69.7	u	0.4	4.0	95.4*	88.4	48.6*	97.4*
CC(C)OCCCNc1ncnc(N)c1[N+](=O)[O-]	x	x	x	-0.2	x	x	x	x
COc1cccc(C(Nc2cc(C)ccn2)c2ccc3ccc(C)nc3c2O)c1 (configuration not stated)	x	x	x	0.1	x	x	x	x
COc1ccc(S(=O)(=O)Nc2ccc3c(c2)CC(=O)N([C@H](C)CO)C[C@H](C)[C@H](CN(C)S(=O)(=O)c2ccc(Cl)cc2)O3)cc1	-56.4	42.4	-1.4	1.0	x	x	x	x
C[C@@H]1CN([C@@H](C)CO)S(=O)(=O)c2ccc(C#Cc3ccccc3)cc2O[C@H]1CN(C)S(=O)(=O)c1ccccc1F	u	124.5*	-3.2	0.1	109.0*	87.8	40.7*	46.6*
SMILES	Pf Dd2 growth	T cruzi growth-1	KDM4C inh	IDH1 R132H inh	T cruzi growth-2	T cruzi growth-3	NIH3T3 tox	3T3 cytotox 2
C[C@H](CO)N1C[C@H](C)[C@H](CN(C)C(=O)Nc2ccccc2F)Oc2ncc(/C=C/c3ccccc3)cc2C1=O	-32.6	102.4	0.9	0.9	x	x	x	x
C[C@@H]1CN([C@H](C)CO)C(=O)c2cccc(NC(=O)NC3CCCCC3)c2O[C@@H]1CN(C)Cc1ccc(Oc2ccccc2)cc1	-49.3	48.5	0.1	1.1	x	x	x	x
O=C(CC1CC1)Nc1ccc2c(c1)[C@@H]1C[C@@H](CC(=O)N3CCCCC3)O[C@@H](CO)[C@@H]1O2	8.9	104.3*	0.4	0.2	-0.3	20.9	9.0	10.7
C[C@@H]1CCCCO[C@H](CN(C)Cc2ccc(C(F)(F)F)cc2)[C@@H](C)CN([C@H](C)CO)C(=O)c2cc(NC(=O)Nc3ccc(F)cc3)ccc2O1	-28.2	61.5	-0.1	x	x	x	x	x
CCCC#Cc1ccc([C@H]2[C@@H](CO)N3CCCCN(S(=O)(=O)c4ccccc4C)C[C@H]23)cc1	-73.4	108.0*	-2.1	x	102.5*	u	51.9*	103.2*
Cc1ccc(S(=O)(=O)c2nc(SCC(=O)c3ccc(Cl)cc3)sc2Cl)cc1	x	x	x	0.1	x	x	x	x
O=C(Nc1ccc2c(c1)[C@@H]1C[C@H](CC(=O)N3CCc4ccccc4C3)O[C@H](CO)[C@@H]1O2)Nc1ccccc1F	-51.7	x	-2.4	-0.5	x	x	x	x
C[C@@H]1CN([C@H](C)CO)C(=O)c2c(c3ccccc3n2C)-c2ccccc2CO[C@@H]1CN(C)S(=O)(=O)c1cn(C)cn1	16.1	90.0	-1.6	x	x	x	x	x
CN1C(=O)c2cc(NC(=O)Cc3cccs3)ccc2OC[C@H]2O[C@@H](CC(=O)N[C@H]3CCN(Cc4ccccc4)C3)CC[C@@H]21	x	52.0	1.5	x	x	x	x	x
